From ChEMBL document CHEMBL3593207, “Imidazole clubbed 1,3,4-oxadiazole derivatives as potential antifungal agents” (2015)
Values after ≈ are worked out from the molar mass of the structure shown.

Assays:
Type in all cases: functional
[1] = test system: Candida albicans; test: Cytotoxicity against clinical isolates of Candida albicans 2323 at MIC after 24 hrs by WST1 assay
Outline: (§1)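 Candida cells were exposed to MIC and sub-MIC levels for 24 h in microplates, then to WST-1/CEC dye for 30 min at 37 °C. Plates were shaken 1 min and the reaction stopped with 1% SDS. Formazan was read at 450 nm. % cytotoxicity = 100 × (cell control − experimental)/cell control. Triplicates, mean ± SD.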

[2] = test system: Candida tropicalis; test: Cytotoxicity against clinical isolates of Candida tropicalis 2029 at MIC after 24 hrs by WST1 assay; outline: as §1
[3] = test system: Candida albicans; test: Cytotoxicity against clinical isolates of Candida albicans 2779 at 1/4 MIC after 24 hrs by WST1 assay; outline: as §1
[4] = test system: Candida albicans; test: Inhibition of ergosterol biosynthesis in Candida albicans ATCC 10261 assessed as ergosterol content at 1/2 MIC after 16 hrs by spectrophotometer analysis; design: scale not given: the % may be the effect or the level left
Outline: (§2)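 Cells were pelleted and washed, and wet weight taken. Pellets were saponified in 25% alcoholic KOH at 85 °C for 1 h. Sterols were extracted into n-heptane/water. Ergosterol content is expressed relative to untreated control cells.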

[5] = test system: Candida albicans; test: Inhibition of ergosterol biosynthesis in Candida albicans ATCC 10261 assessed as ergosterol content at MIC after 16 hrs by spectrophotometer analysis; design: scale not given: the % may be the effect or the level left; outline: as §2
[6] = test system: Candida tropicalis; test: Inhibition of ergosterol biosynthesis in Candida tropicalis ATCC 750 assessed as ergosterol content at 1/2 MIC after 16 hrs by spectrophotometer analysis; design: scale not given: the % may be the effect or the level left; outline: as §2
[7] = test system: Candida tropicalis; test: Inhibition of ergosterol biosynthesis in Candida tropicalis ATCC 750 assessed as ergosterol content at MIC after 16 hrs by spectrophotometer analysis; design: scale not given: the % may be the effect or the level left
Outline: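 Cells were harvested, washed, and wet pellet weight recorded. Pellets were saponified in 3 mL 25% alcoholic KOH at 85 °C for 1 h, then sterols extracted into n-heptane. Ergosterol is expressed relative to untreated control cells.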

[8] = test system: Candida albicans; test: Inhibition of ergosterol biosynthesis in Candida albicans 2323 assessed as ergosterol content at 1/2 MIC after 16 hrs by spectrophotometer analysis; design: scale not given: the % may be the effect or the level left; outline: as §2
[9] = test system: Candida albicans; test: Inhibition of ergosterol biosynthesis in Candida albicans 2323 assessed as ergosterol content at MIC after 16 hrs by spectrophotometer analysis; design: scale not given: the % may be the effect or the level left; outline: as §2
[10] = test system: Candida albicans; test: Inhibition of ergosterol biosynthesis in Candida albicans 2367 assessed as ergosterol content at 1/2 MIC after 16 hrs by spectrophotometer analysis; design: scale not given: the % may be the effect or the level left; outline: as §2
[11] = test system: Candida albicans; test: Inhibition of ergosterol biosynthesis in Candida albicans 2367 assessed as ergosterol content at MIC after 16 hrs by spectrophotometer analysis; design: scale not given: the % may be the effect or the level left; outline: as §2
[12] = test system: Candida albicans; test: Inhibition of ergosterol biosynthesis in Candida albicans 2779 assessed as ergosterol content at 1/2 MIC after 16 hrs by spectrophotometer analysis; design: scale not given: the % may be the effect or the level left; outline: as §2
[13] = test system: Candida albicans; test: Inhibition of ergosterol biosynthesis in Candida albicans 2779 assessed as ergosterol content at MIC after 16 hrs by spectrophotometer analysis; design: scale not given: the % may be the effect or the level left; outline: as §2
[14] = test system: Candida tropicalis; test: Inhibition of ergosterol biosynthesis in Candida tropicalis 2029 assessed as ergosterol content at 1/2 MIC after 16 hrs by spectrophotometer analysis; design: scale not given: the % may be the effect or the level left; outline: as §2
[15] = test system: Candida tropicalis; test: Inhibition of ergosterol biosynthesis in Candida tropicalis 2029 assessed as ergosterol content at MIC after 16 hrs by spectrophotometer analysis; design: scale not given: the % may be the effect or the level left; outline: as §2
[16] = test system: Candida tropicalis; test: Inhibition of ergosterol biosynthesis in Candida tropicalis 2356 assessed as ergosterol content at 1/2 MIC after 16 hrs by spectrophotometer analysis; design: scale not given: the % may be the effect or the level left; outline: as §2
[17] = test system: Candida tropicalis; test: Inhibition of ergosterol biosynthesis in Candida tropicalis 2356 assessed as ergosterol content at MIC after 16 hrs by spectrophotometer analysis; design: scale not given: the % may be the effect or the level left; outline: as §2
[18] = test system: Candida albicans; test: Antifungal activity against Candida albicans ATCC 10261 by broth microdilution assay
Outline: (§3)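 CLSI M27-A3 broth microdilution. Compounds diluted to 1 mg/ml in 1% DMSO. Fluconazole (1 mg/ml) served as positive control, 1% DMSO as vehicle control, with media and culture controls. Triplicate at each concentration, repeated thrice. Inocula came from YPDA stocks subcultured in broth for 48 h at 37 °C.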

[19] = test system: Candida tropicalis; test: Antifungal activity against Candida tropicalis ATCC 750 by broth microdilution assay; outline: as §3
[20] = test system: Candida albicans; test: Antifungal activity against clinical isolates of Candida albicans 2323 by broth microdilution assay; outline: as §3
[21] = test system: Candida albicans; test: Antifungal activity against clinical isolates of Candida albicans 2367 by broth microdilution assay; outline: as §3
[22] = test system: Candida albicans; test: Antifungal activity against clinical isolates of Candida albicans 2779 by broth microdilution assay; outline: as §3
[23] = test system: Candida tropicalis; test: Antifungal activity against clinical isolates of Candida tropicalis 2029 by broth microdilution assay; outline: as §3
[24] = test system: Candida tropicalis; test: Antifungal activity against clinical isolates of Candida tropicalis 2356 by broth microdilution assay; outline: as §3
[25] = test system: Candida albicans; test: Antifungal activity against Candida albicans ATCC 10261 at half MIC after 48 hrs by disc diffusion assay
Outline: (§4)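 Cells (10^3 cells ml−1) grown in YPD were mixed into molten agar (~40 °C) and poured into 100-mm plates. Filter discs (4 mm) were spotted with 10 µl of compound at 1/2 × MIC, MIC or 2 × MIC. Fluconazole and 1% DMSO were the controls. Plates were incubated at 37 °C for 48 h and inhibition zone diameters recorded in mm.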

[26] = test system: Candida albicans; test: Antifungal activity against Candida albicans ATCC 10261 at MIC after 48 hrs by disc diffusion assay; outline: as §4
[27] = test system: Candida albicans; test: Antifungal activity against Candida albicans ATCC 10261 at 2 times MIC after 48 hrs by disc diffusion assay; outline: as §4
[28] = test system: Candida tropicalis; test: Antifungal activity against Candida tropicalis ATCC 750 at half MIC after 48 hrs by disc diffusion assay; outline: as §4
[29] = test system: Candida tropicalis; test: Antifungal activity against Candida tropicalis ATCC 750 at MIC after 48 hrs by disc diffusion assay; outline: as §4
[30] = test system: Candida tropicalis; test: Antifungal activity against Candida tropicalis ATCC 750 at 2 times MIC after 48 hrs by disc diffusion assay; outline: as §4
[31] = test system: Candida albicans; test: Antifungal activity against clinical isolates of Candida albicans 2323 at half MIC after 48 hrs by disc diffusion assay; outline: as §4
[32] = test system: Candida albicans; test: Antifungal activity against clinical isolates of Candida albicans 2323 at MIC after 48 hrs by disc diffusion assay; outline: as §4
[33] = test system: Candida albicans; test: Antifungal activity against clinical isolates of Candida albicans 2323 at 2 times MIC after 48 hrs by disc diffusion assay; outline: as §4
[34] = test system: Candida albicans; test: Antifungal activity against clinical isolates of Candida albicans 2367 at half MIC after 48 hrs by disc diffusion assay; outline: as §4
[35] = test system: Candida albicans; test: Antifungal activity against clinical isolates of Candida albicans 2367 at MIC after 48 hrs by disc diffusion assay; outline: as §4
[36] = test system: Candida albicans; test: Antifungal activity against clinical isolates of Candida albicans 2367 at 2 times MIC after 48 hrs by disc diffusion assay; outline: as §4
[37] = test system: Candida albicans; test: Antifungal activity against clinical isolates of Candida albicans 2779 at half MIC after 48 hrs by disc diffusion assay; outline: as §4
[38] = test system: Candida albicans; test: Antifungal activity against clinical isolates of Candida albicans 2779 at MIC after 48 hrs by disc diffusion assay; outline: as §4
[39] = test system: Candida albicans; test: Antifungal activity against clinical isolates of Candida albicans 2779 at 2 times MIC after 48 hrs by disc diffusion assay; outline: as §4
[40] = test system: Candida tropicalis; test: Antifungal activity against clinical isolates of Candida tropicalis 2029 at half MIC after 48 hrs by disc diffusion assay; outline: as §4
[41] = test system: Candida tropicalis; test: Antifungal activity against clinical isolates of Candida tropicalis 2029 at MIC after 48 hrs by disc diffusion assay; outline: as §4
[42] = test system: Candida tropicalis; test: Antifungal activity against clinical isolates of Candida tropicalis 2029 at 2 times MIC after 48 hrs by disc diffusion assay; outline: as §4
[43] = test system: Candida tropicalis; test: Antifungal activity against clinical isolates of Candida tropicalis 2356 at half MIC after 48 hrs by disc diffusion assay; outline: as §4
[44] = test system: Candida tropicalis; test: Antifungal activity against clinical isolates of Candida tropicalis 2356 at MIC after 48 hrs by disc diffusion assay; outline: as §4
[45] = test system: Candida tropicalis; test: Antifungal activity against clinical isolates of Candida tropicalis 2356 at 2 times MIC after 48 hrs by disc diffusion assay; outline: as §4

CCc1ccnc(-c2nccn2Cc2nnc(-c3ccccc3OC(C)=O)o2)c1
Activity [1]: 60.62%
Activity [2]: 60.62%
Activity [3]: 7.31%
Activity [4]: 51%
Activity [5]: 100%
Activity [6]: 47%
Activity [7]: 100%
Activity [8]: 42%
Activity [9]: 91%
Activity [10]: 52%
Activity [11]: 89%
Activity [12]: 52%
Activity [13]: 93%
Activity [14]: 53%
Activity [15]: 87%
Activity [16]: 48%
Activity [17]: 91%
MIC [18]: 2 µg/mL (≈ 5.14 µM)
MIC [19]: 4 µg/mL (≈ 10.3 µM)
MIC [20]: 16 µg/mL (≈ 41.1 µM)
MIC [21]: 8 µg/mL (≈ 20.5 µM)
MIC [22]: 16 µg/mL (≈ 41.1 µM)
MIC [23]: 16 µg/mL (≈ 41.1 µM)
MIC [24]: 32 µg/mL (≈ 82.2 µM)
inhibition zone (IZ) [25]: 5 mm
inhibition zone (IZ) [26]: 11 mm
inhibition zone (IZ) [27]: 16 mm
inhibition zone (IZ) [28]: 3 mm
inhibition zone (IZ) [29]: 9 mm
inhibition zone (IZ) [30]: 14 mm
inhibition zone (IZ) [31]: 2 mm
inhibition zone (IZ) [32]: 6 mm
inhibition zone (IZ) [33]: 11 mm
inhibition zone (IZ) [34]: 3 mm
inhibition zone (IZ) [35]: 8 mm
inhibition zone (IZ) [36]: 12 mm
inhibition zone (IZ) [37]: 3 mm
inhibition zone (IZ) [38]: 11 mm
inhibition zone (IZ) [39]: 13 mm
inhibition zone (IZ) [40]: 1 mm
inhibition zone (IZ) [41]: 5 mm
inhibition zone (IZ) [42]: 10 mm
inhibition zone (IZ) [43]: 2 mm
inhibition zone (IZ) [44]: 6 mm
inhibition zone (IZ) [45]: 11 mm
